Measured values as given in ChEMBL document CHEMBL4665803, “Discovery of Covalent Inhibitors Targeting the Transcriptional Enhanced Associate Domain Central Pocket” (J Med Chem, 2020).
Active and inactive are the calls of the source. The rule behind the calls is not given here.

Experiments:
[1] = molecular target: T1, Transcriptional enhancer factor TEF-3 (Homo sapiens, UniProt Q15561); experiment: Binding affinity to nonacylated N-terminal His6-tagged human TEAD4 (217 to 434 residues) expressed in Escherichia coli BL21-CodonPlus (DE3)-RIPL cells at 8 equiv after 1 hr by ESI-MS spectrophotometric analysis
T1 sequence (Q15561 whole entry, the tested form may be a part): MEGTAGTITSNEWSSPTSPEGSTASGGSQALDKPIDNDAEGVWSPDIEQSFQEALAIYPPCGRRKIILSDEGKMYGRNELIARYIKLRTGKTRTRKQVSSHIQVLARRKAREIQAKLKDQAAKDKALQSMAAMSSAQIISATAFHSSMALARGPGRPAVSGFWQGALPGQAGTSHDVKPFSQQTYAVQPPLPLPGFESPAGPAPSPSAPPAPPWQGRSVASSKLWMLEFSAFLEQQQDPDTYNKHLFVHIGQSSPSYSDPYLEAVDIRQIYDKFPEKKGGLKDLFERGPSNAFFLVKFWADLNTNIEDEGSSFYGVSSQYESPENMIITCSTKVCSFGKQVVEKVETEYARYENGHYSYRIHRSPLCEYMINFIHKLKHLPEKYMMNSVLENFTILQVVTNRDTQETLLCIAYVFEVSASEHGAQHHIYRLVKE
In short: (§1)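 Whole-protein ESI–MS: 1 μM hTEAD4 incubated 1 h at room temperature with 8 equiv compound in 25 mM HEPES, 150 mM NaCl, pH 6.5; centrifuged, injected via online desalting column to UPLC-MS; masses deconvoluted to detect adducts.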

[2] = molecular target: Transcriptional enhancer factor TEF-3 (Mus musculus) (UniProt Q62296); experiment: Binding affinity to nonacylated mouse TEAD4 assessed as line broadening at Phe386 residue at 0.5 mM by 1H-15N HSQC spectra analysis
Transcriptional enhancer factor TEF-3 (Mus musculus), sequence (Q62296 whole entry, the tested form may be a part): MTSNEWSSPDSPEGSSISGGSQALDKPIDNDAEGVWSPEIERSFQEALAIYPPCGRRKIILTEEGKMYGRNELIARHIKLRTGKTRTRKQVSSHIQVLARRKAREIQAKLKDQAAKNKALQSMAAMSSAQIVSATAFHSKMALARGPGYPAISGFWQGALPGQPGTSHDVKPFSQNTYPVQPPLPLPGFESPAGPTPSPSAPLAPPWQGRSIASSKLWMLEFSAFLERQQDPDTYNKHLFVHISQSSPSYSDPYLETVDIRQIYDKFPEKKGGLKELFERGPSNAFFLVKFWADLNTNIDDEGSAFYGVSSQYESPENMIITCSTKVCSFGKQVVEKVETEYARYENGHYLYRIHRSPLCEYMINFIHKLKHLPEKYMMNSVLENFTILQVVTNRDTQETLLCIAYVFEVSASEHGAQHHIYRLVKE
In short: (§2)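 1H–15N HSQC of 13C/15N-labeled mTEAD4, deacylated with hydroxylamine; spectra with DMSO or compound (0.5 mM) recorded at 37 °C on a 600 MHz cryoprobe instrument in 20 mM HEPES pH 7.3, 150 mM NaCl, 1 mM DTT; spectra overlaid.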

[3] = molecular target: T1, Transcriptional enhancer factor TEF-3; experiment: Inhibition of TEAD4 in HEK293 cells assessed as reduction in ANKRD1 mRNA expression at 1 uM measured after 6 hrs by SYBR green dye based RT-PCR analysis relative to control; format: cell-based
In short: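 HEK293 cells treated with DMSO or compound for 6 h; ANKRD1 mRNA measured by RT-qPCR relative to the DMSO control.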

[4] = molecular target: T1, Transcriptional enhancer factor TEF-3; experiment: (§3) Binding affinity to N-terminal His6-tagged human TEAD4 (217 to 434 residues) expressed in Escherichia coli BL21-CodonPlus (DE3)-RIPL cells assessed as inhibition of protein-FAM-YAP (50 to 100 residues) interaction preincubated for 10 mins followed by FAM YAP addition and measured after 1 hr by fluorescence assay; settings: time 70.0 min
In short: (§4)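 FP competition in PBS pH 7.5: serially diluted compound preincubated 10 min at room temperature with TEAD4 protein, then FAM-YAP50–100 added; shaken 1 h at room temperature, FP read at Ex/Em 485/535 nm. Final FAM/protein: nonacylated hTEAD4 2 nM/5 nM; acylated hTEAD4 3 nM/15 nM. Compound stocks 10 mM in DMSO. IC50 from curve fitting.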

[5] = molecular target: T1, Transcriptional enhancer factor TEF-3; experiment: as §3, with “affinity to nonacylated N-terminal His6-tagged” for “affinity to N-terminal His6-tagged”; in short: as §4
[6] = molecular target: T1, Transcriptional enhancer factor TEF-3; experiment: Inhibition of CPM binding to nonacylated N-terminal His6-tagged human TEAD4 (217 to 434 residues) expressed in Escherichia coli BL21-CodonPlus (DE3)-RIPL cells assessed as ratio of Kinact to Ki measured after 1 to 24 hrs by fluorescence assay; settings: time hrs 1-24
[7] = organism: Mus musculus; experiment: Binding affinity to N-terminal His6-tagged mouse TEAD4 Cys360Ser mutant assessed as inhibition of protein-FAM-YAP (50 to 100 residues) interaction preincubated for 10 mins followed by FAM YAP addition and measured after 1 hr by fluorescence assay; settings: time 70.0 min
In short: (§5)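 FP competition in PBS pH 7.5 with mTEAD4 Cys360Ser or Cys360Ala mutant: serially diluted compound preincubated 10 min at room temperature with protein, then FAM-YAP50–100 added (final 10 nM FAM / 50 nM protein for each mutant); shaken 1 h at room temperature, FP read at Ex/Em 485/535 nm.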

[8] = molecular target: T1, Transcriptional enhancer factor TEF-3; experiment: Inhibition of CPM binding to N-terminal His6-tagged human TEAD4 (217 to 434 residues) expressed in Escherichia coli BL21-CodonPlus (DE3)-RIPL cells at 12.5 uM preincubated for 10 mins followed by CPM addition and measured after 1 hr by fluorescence assay relative to control; settings: time 70.0 min
[9] = molecular target: T1, Transcriptional enhancer factor TEF-3; experiment: Inhibition of CPM binding to N-terminal His6-tagged human TEAD4 (217 to 434 residues) expressed in Escherichia coli BL21-CodonPlus (DE3)-RIPL cells preincubated for 10 mins followed by CPM addition and measured after 1 hr by fluorescence assay; settings: read-out: IC50(app)
[10] = molecular target: T1, Transcriptional enhancer factor TEF-3; experiment: Reversible inhibition of CPM binding to nonacylated N-terminal His6-tagged human TEAD4 (217 to 434 residues) expressed in Escherichia coli BL21-CodonPlus (DE3)-RIPL cells measured after 1 to 24 hrs by fluorescence assay
[11] = molecular target: T1, Transcriptional enhancer factor TEF-3; experiment: Binding affinity to acylated N-terminal His6-tagged human TEAD4 (217 to 434 residues) expressed in Escherichia coli BL21-CodonPlus (DE3)-RIPL cells assessed as covalent adduct formation at 8 equiv after 1 hr by ESI-MS spectrophotometric analysis; in short: as §1
[12] = molecular target: T1, Transcriptional enhancer factor TEF-3; experiment: Binding affinity to TEAD4 in human HCT-116 cells assessed as change in melting temperature at 50 uM after 10 mins by […]; format: cell-based
In short: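 CETSA in HCT116 lysates (PBS, 0.04% NP-40, freeze–thaw lysis, 100,000g clearing; 1 mg/mL protein): compound at 50 μM or DMSO for 10 min at room temperature, aliquots heated across a temperature range, recentrifuged 100,000g at 4 °C for 25 min. Soluble TEAD4 detected by immunoblot with anti-TEAD4 antibody; melting temperature from turning point of fitted curves.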

[13] = molecular target: T1, Transcriptional enhancer factor TEF-3; experiment: Inhibition of FITC-labeled palmitate tracer binding to N-terminal His6-tagged human TEAD4 (217 to 434 residues) expressed in Escherichia coli BL21-CodonPlus (DE3)-RIPL cells assessed as ratio of Kinact to Ki measured after 1 to 24 hrs by fluorescence assay; settings: time hrs 1-24
[14] = molecular target: Transcriptional enhancer factor TEF-1 (Homo sapiens, UniProt P28347); experiment: Inhibition of CPM binding to nonacylated N-terminal His6/GST-tagged human TEAD1 (209 to 426 residues) expressed in Escherichia coli BL21-CodonPlus (DE3)-RIPL cells preincubated for 10 mins followed by CPM addition and measured after 1 hr by fluorescence assay
Transcriptional enhancer factor TEF-1, sequence (P28347 whole entry, the tested form may be a part): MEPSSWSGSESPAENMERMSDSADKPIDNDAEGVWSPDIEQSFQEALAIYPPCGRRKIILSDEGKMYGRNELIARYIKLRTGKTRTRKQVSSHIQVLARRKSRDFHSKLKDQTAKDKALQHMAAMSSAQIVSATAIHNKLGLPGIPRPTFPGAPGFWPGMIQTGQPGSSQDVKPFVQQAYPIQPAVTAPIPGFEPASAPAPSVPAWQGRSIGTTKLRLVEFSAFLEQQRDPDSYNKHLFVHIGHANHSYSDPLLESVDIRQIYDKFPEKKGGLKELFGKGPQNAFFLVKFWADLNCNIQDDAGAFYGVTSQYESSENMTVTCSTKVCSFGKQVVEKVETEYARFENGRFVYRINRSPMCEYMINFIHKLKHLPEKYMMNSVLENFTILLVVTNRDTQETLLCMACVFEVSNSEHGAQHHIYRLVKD

[15] = molecular target: T1, Transcriptional enhancer factor TEF-3; experiment: Inhibition of FITC-labeled palmitate tracer binding to N-terminal His6-tagged human TEAD4 (217 to 434 residues) expressed in Escherichia coli BL21-CodonPlus (DE3)-RIPL cells preincubated for 10 mins followed by FITC-labeled palmitate tracer addition and measured after 1 hr by fluorescence assay
In short: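 FP competition in 25 mM HEPES, 150 mM NaCl, pH 6.5: serially diluted compound preincubated 10 min at room temperature with nonacylated hTEAD4, then FITC-palmitate tracer added (final 50 nM protein, 10 nM tracer); shaken 1 h at room temperature, FP at Ex/Em 485/535 nm. Tracer Kd from saturation binding.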

[16] = organism: Mus musculus; experiment: Binding affinity to N-terminal His6/MBP-tagged mouse TEAD4 (209 to 427 residues) Cys360Ala mutant expressed in Escherichia coli BL21-CodonPlus (DE3)-RIPL cells assessed as inhibition of protein-FAM-YAP (50 to 100 residues) interaction preincubated for 10 mins followed by FAM YAP addition and measured after 1 hr by fluorescence assay; settings: time 70.0 min; in short: as §5
[17] = molecular target: Transcriptional enhancer factor TEF-3 (Mus musculus) (UniProt Q62296); experiment: Binding affinity to nonacylated mouse TEAD4 assessed as line broadening at Phe408 residue at 0.5 mM by 1H-15N HSQC spectra analysis; in short: as §2
[18] = molecular target: T1, Transcriptional enhancer factor TEF-3; experiment: Binding affinity to nonacylated N-terminal His6-tagged human TEAD4 (217 to 434 residues) expressed in Escherichia coli BL21-CodonPlus (DE3)-RIPL cells assessed as melting temperature at 80 uM after 10 mins by SYPRO orange dye-based differential scanning fluorimetry method (reference value: 41 degreeC)

## O=c1cc(CO)oc(C(Nc2ccccc2)c2ccccc2)c1O (stereo not drawn)
[1]
  Activity: Active
[2]
  Activity: Active
[3]
  inhibition: 90%
[4]
  inhibition: inactive
[5]
  IC50: 70 nM
[6]
  Ratio: 8.3
[7]
  inhibition: inactive
[8]
  inhibition: > 50%
[9]
  IC50: 2300 nM
[10]
  Ki: 2600 nM
[11]
  Activity: inactive
[12]
  ΔTm: 3.3 °C
[13]
  Ratio: 4
[14]
  IC50: 2600 nM
[15]
  IC50: 200 nM
[16]
  inhibition: inactive
[17]
  Activity: Active
[18]
  Tm: 36 °C
